Ten compounds from ChEMBL document CHEMBL4138124, “Antineoplastic Agents. 605. Isoquinstatins” (2018) can be followed below.

Numbered stars: 1 amine (or outer) side, 2 acyl side, 3 side chain; on linkers, the order of the positions; unused ones are H or OH. Square brackets hold non-standard residues; d marks the D form. Peptide text beside a SMILES is read from it. * marks the point of attachment. Dolaproine = CO[C@@H]([C@@H]1CCCN1)[C@@H](C)C(=O)O; Hexanoyl(6-maleimido) = O=C1C=CC(=O)N1CCCCCC(=O)*; Dil = CC[C@H](C)[C@H](NC)[C@@H](CC(=O)O)OC; PABC = O=C(OCc1ccc(N[*:1])cc1)[*:2]; Cit = NC(=O)NCCC[C@H](N)C(=O)O; NMeV = CN[C@H](C(=O)O)C(C)C; X1 = c1cc(CCN*)c2cnccc2c1; X2 = c1cc(CCN*)c2ccncc2c1; X3 = c1cc2ccc(CCN*)cc2cn1

Assay type in all cases: functional
The test system of one test is SF-268. As to the kind of experiment: Growth inhibition of human SF268 cells after 48 hrs by SRB assay. As to conditions: SF-268, 48 h. Put shortly:
(§1)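 Cells grown in RPMI1640 with 5% fetal bovine serum, seeded in 96-well plates and incubated 24 h before serial dilutions of compound were added. After a further 48 h, cells were fixed with trichloroacetic acid, stained with sulforhodamine B and read on a plate reader. GI50 (concentration giving 50% reduction in net protein increase) was calculated from optical density data.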
(The SRB assay estimates cell density from bound dye.)

The next test deals with NCI-H460. The experiment in a line: Growth inhibition of human NCI-H460 cells after 48 hrs by SRB assay. As to conditions: NCI-H460, 48 h. The method, boiled down: as §1
For another test, the system named is BXPC-3. As to the kind of experiment: Growth inhibition of human BxPC3 cells after 48 hrs by SRB assay. As to conditions: BXPC-3, 48 h. The method, boiled down:
as §1

The subject of another test is MCF7. As to the kind of experiment: Growth inhibition of human MCF7 cells after 48 hrs by SRB assay. Conditions: MCF7, 48 h. The method, boiled down:
as §1

The next test deals with KM-20L2. As to the kind of experiment: Growth inhibition of human KM20L2 cells after 48 hrs by SRB assay. Conditions: KM-20L2, 48 h. Put shortly: as §1
The test system of the next test is DU-145. The experiment in a line: Growth inhibition of human DU145 cells after 48 hrs by SRB assay. Conditions: DU-145, 48 h. The method, boiled down:
as §1

Regarding `CC[C@H](C)[C@@H]([C@@H](CC(=O)N1CCC[C@H]1[C@H](OC)[C@@H](C)C(=O)NCCc1ccc2cccnc2c1)OC)N(C)C(=O)[C@@H](NC(=O)[C@H](C(C)C)N(C)C)C(C)C`, the figures for the GI50 in the test on SF-268 and in the test on NCI-H460 were 0.03 nM and 1.19 nM, respectively.
With `CC[C@H](C)[C@@H]([C@@H](CC(=O)N1CCC[C@H]1[C@H](OC)[C@@H](C)C(=O)NCCc1cccc2cnccc12)OC)N(C)C(=O)[C@@H](NC(=O)[C@H](C(C)C)N(C)C)C(C)C`, the GI50 (commonly the concentration that inhibits growth by half) in the test on BXPC-3 came to 7.31 nM; in the test with MCF7, 0.279 nM; with SF-268, 0.266 nM; in the test with NCI-H460 it was 17.3 nM; with KM-20L2, 0.385 nM; in the test with DU-145 it was 2.79 nM.
As to `CC[C@H](C)[C@@H]([C@@H](CC(=O)N1CCC[C@H]1[C@H](OC)[C@@H](C)C(=O)NCCc1cccc2ccncc12)OC)N(C)C(=O)[C@@H](NC(=O)[C@H](C(C)C)N(C)C)C(C)C`, the GI50 in the test on BXPC-3 came out at 4.25 nM; with MCF7, 0.133 nM; in the test with SF-268, 0.07 nM; in the test on NCI-H460 it was 9.03 nM; with KM-20L2, 0.146 nM; in the test on DU-145 it was 0.053 nM.
On to `CC[C@H](C)[C@@H]([C@@H](CC(=O)N1CCC[C@H]1[C@H](OC)[C@@H](C)C(=O)NCCc1ccc2ccncc2c1)OC)N(C)C(=O)[C@@H](NC(=O)[C@H](C(C)C)N(C)C)C(C)C`, for which the GI50 was determined as 4.39 nM with BXPC-3; 0.186 nM in the test on MCF7; 0.068 nM in the test on SF-268; 9.3 nM in the test with NCI-H460; 0.399 nM with KM-20L2; 0.033 nM in the test on DU-145.
With `CC[C@H](C)[C@@H]([C@@H](CC(=O)N1CCC[C@H]1[C@H](OC)[C@@H](C)C(=O)NCCc1cccc2ccncc12)OC)N(C)C(=O)[C@@H](NC(=O)[C@@H](NC)C(C)C)C(C)C` (H-[NMeV]V[Dil][Dolaproine]-X1), the GI50 in the test with BXPC-3 worked out at 40.6 nM; with MCF7, 0.271 nM; in the test on SF-268 it was 0.135 nM; in the test on NCI-H460, 122 nM; with KM-20L2, 0.542 nM; in the test with DU-145, 0.42 nM.
With `CC[C@H](C)[C@@H]([C@@H](CC(=O)N1CCC[C@H]1[C@H](OC)[C@@H](C)C(=O)NCCc1cccc2cnccc12)OC)N(C)C(=O)[C@@H](NC(=O)[C@@H](NC)C(C)C)C(C)C` (H-[NMeV]V[Dil][Dolaproine]-X2), the GI50 with BXPC-3 amounted to 11 nM; in the test on MCF7, 0.095 nM; with SF-268, 0.132 nM; in the test on NCI-H460 it was 42 nM; in the test on KM-20L2, 0.271 nM; in the test with DU-145 it was 0.677 nM.
Turning to `CC[C@H](C)[C@@H]([C@@H](CC(=O)N1CCC[C@H]1[C@H](OC)[C@@H](C)C(=O)NCCc1ccc2ccncc2c1)OC)N(C)C(=O)[C@@H](NC(=O)[C@@H](NC)C(C)C)C(C)C` (H-[NMeV]V[Dil][Dolaproine]-X3), the GI50 with BXPC-3 was 44.7 nM; in the test with MCF7, 0.149 nM; in the test on SF-268, 0.325 nM; in the test with NCI-H460, 54.2 nM; in the test on KM-20L2 it was 0.569 nM; in the test with DU-145, 0.122 nM.
For the compound `CC[C@H](C)[C@@H]([C@@H](CC(=O)N1CCC[C@H]1[C@H](OC)[C@@H](C)C(=O)NCCc1cccc2ccncc12)OC)N(C)C(=O)[C@@H](NC(=O)[C@H](C(C)C)N(C)C(=O)OCc1ccc(NC(=O)[C@H](CCCNC(N)=O)NC(=O)[C@@H](NC(=O)CCCCCN2C(=O)C=CC2=O)C(C)C)cc1)C(C)C` ({Hexanoyl(6-maleimido)}-V[Cit][PABC][NMeV]V[Dil][Dolaproine]-X1), the GI50 in the test with BXPC-3 came to 524 nM; in the test with MCF7 it was 22.4 nM; in the test on SF-268, 16.5 nM; with NCI-H460 it was 2240 nM; in the test on KM-20L2, 32.2 nM; in the test on DU-145, 23.2 nM.
Consider `CC[C@H](C)[C@@H]([C@@H](CC(=O)N1CCC[C@H]1[C@H](OC)[C@@H](C)C(=O)NCCc1cccc2cnccc12)OC)N(C)C(=O)[C@@H](NC(=O)[C@H](C(C)C)N(C)C(=O)OCc1ccc(NC(=O)[C@H](CCCNC(N)=O)NC(=O)[C@@H](NC(=O)CCCCCN2C(=O)C=CC2=O)C(C)C)cc1)C(C)C` ({Hexanoyl(6-maleimido)}-V[Cit][PABC][NMeV]V[Dil][Dolaproine]-X2), for which the GI50 worked out at 307 nM with BXPC-3; 21.7 nM in the test on MCF7; 9.72 nM in the test on SF-268; 396 nM with NCI-H460; 30.7 nM with KM-20L2; 26.9 nM in the test with DU-145.
For `CC[C@H](C)[C@@H]([C@@H](CC(=O)N1CCC[C@H]1[C@H](OC)[C@@H](C)C(=O)NCCc1ccc2ccncc2c1)OC)N(C)C(=O)[C@@H](NC(=O)[C@H](C(C)C)N(C)C(=O)OCc1ccc(NC(=O)[C@H](CCCNC(N)=O)NC(=O)[C@@H](NC(=O)CCCCCN2C(=O)C=CC2=O)C(C)C)cc1)C(C)C` ({Hexanoyl(6-maleimido)}-V[Cit][PABC][NMeV]V[Dil][Dolaproine]-X3), the GI50 with BXPC-3 amounted to 149 nM; with MCF7 it was 18 nM; with SF-268 it was 9.72 nM; in the test on NCI-H460, 448 nM; with KM-20L2 it was 32.2 nM; in the test on DU-145 it was 15.7 nM.
